Test results reported in ChEMBL document CHEMBL1275559, “Complex ciprofloxacin resistome revealed by screening a Pseudomonas aeruginosa mutant library for altered susceptibility” (2008).
Activity calls are given as the source filed them.

How the values were obtained:
Pseudomonas aeruginosa [1] = experiment: Upregulation of putative phage tail protein in Pseudomonas aeruginosa PA0619 at MIC; type: functional, organism-based
Pseudomonas aeruginosa [2] = experiment: Upregulation of putative tail fiber protein in Pseudomonas aeruginosa PA0620 at 0.3 times MIC; type: functional, organism-based
Pseudomonas aeruginosa [3] = experiment: Upregulation of putative tail fiber protein in Pseudomonas aeruginosa PA0620 at MIC; type: functional, organism-based
Pseudomonas aeruginosa [4] = experiment: Upregulation of putative phage tail tube protein in Pseudomonas aeruginosa PA0623 at 0.3 times MIC; type: functional, organism-based
Pseudomonas aeruginosa [5] = experiment: Upregulation of putative tail fiber assembly protein in Pseudomonas aeruginosa PA0621 at 0.3 times MIC; type: functional, organism-based
Pseudomonas aeruginosa [6] = experiment: Upregulation of putative tail fiber assembly protein in Pseudomonas aeruginosa PA0621 at MIC; type: functional, organism-based
Pseudomonas aeruginosa [7] = experiment: Upregulation of putative phage tail sheath protein in Pseudomonas aeruginosa PA0622 at 0.3 times MIC after 48 hrs; type: functional, organism-based
Pseudomonas aeruginosa [8] = experiment: Upregulation of putative phage tail sheath protein in Pseudomonas aeruginosa PA0622 at MIC after 48 hrs; type: functional, organism-based
Pseudomonas aeruginosa [9] = experiment: Upregulation of putative phage tail tube protein in Pseudomonas aeruginosa PA0623 at MIC; type: functional, organism-based
Pseudomonas aeruginosa [10] = experiment: Upregulation of conserved hypothetical protein in Pseudomonas aeruginosa PA0624 at 0.3 times MIC; type: functional, organism-based
Method in brief: (§1)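 P. aeruginosa cells were treated with ciprofloxacin at 0.3× MIC or 1× MIC. Gene expression trend was scored relative to untreated cells.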

Pseudomonas aeruginosa [11] = experiment: Upregulation of putative tail formation protein in Pseudomonas aeruginosa PA0626 at 0.3 times MIC; type: functional, organism-based
Pseudomonas aeruginosa [12] = experiment: Upregulation of hypothetical protein in Pseudomonas aeruginosa PA0630 at 0.3 times MIC; type: functional, organism-based; method in brief: as §1
Pseudomonas aeruginosa [13] = experiment: Upregulation of hypothetical protein in Pseudomonas aeruginosa PA0630 at MIC; type: functional, organism-based; method in brief: as §1
Pseudomonas aeruginosa [14] = experiment: Upregulation of putative major tail protein V in Pseudomonas aeruginosa PA0633 at MIC; type: functional, organism-based; method in brief: as §1
Pseudomonas aeruginosa [15] = experiment: Upregulation of hypothetical protein in Pseudomonas aeruginosa PA0634 at 0.3 times MIC; type: functional, organism-based; method in brief: as §1
Pseudomonas aeruginosa [16] = experiment: Upregulation of hypothetical protein in Pseudomonas aeruginosa PA0634 at MIC; type: functional, organism-based; method in brief: as §1
Pseudomonas aeruginosa [17] = experiment: Upregulation of putative phage tail assembly protein in Pseudomonas aeruginosa PA0640 at 0.3 times MIC; type: functional, organism-based; method in brief: as §1
Pseudomonas aeruginosa [18] = experiment: Upregulation of putative phage tail assembly protein in Pseudomonas aeruginosa PA0640 at MIC; type: functional, organism-based; method in brief: as §1
Pseudomonas aeruginosa [19] = experiment: Upregulation of putative phage-related protein, tail component in Pseudomonas aeruginosa PA0641 at 0.3 times MIC; type: functional, organism-based
Pseudomonas aeruginosa [20] = experiment: Upregulation of putative phage-related protein, tail component in Pseudomonas aeruginosa PA0641 at MIC; type: functional, organism-based
Pseudomonas aeruginosa [21] = experiment: Upregulation of conserved hypothetical protein in Pseudomonas aeruginosa PA0647 at 0.3 times MIC; type: functional, organism-based; method in brief: as §1
Pseudomonas aeruginosa [22] = experiment: Upregulation of conserved hypothetical protein in Pseudomonas aeruginosa PA0647 at MIC; type: functional, organism-based; method in brief: as §1
Pseudomonas aeruginosa [23] = experiment: Upregulation of hypothetical protein in Pseudomonas aeruginosa PA0736-PA0737 at 0.3 times MIC; type: functional, organism-based; method in brief: as §1
Pseudomonas aeruginosa [24] = experiment: Upregulation of hypothetical protein in Pseudomonas aeruginosa PA0736-PA0737 at MIC; type: functional, organism-based; method in brief: as §1
Pseudomonas aeruginosa [25] = experiment: Upregulation of conserved hypothetical protein in Pseudomonas aeruginosa PA1433 at MIC after 48 hrs; type: functional, organism-based
Pseudomonas aeruginosa [26] = experiment: Upregulation of putative permease of ABC transporter in Pseudomonas aeruginosa PA2060 at 0.3 times MIC after 48 hrs; type: functional, organism-based
Pseudomonas aeruginosa [27] = experiment: Downregulation of hypothetical protein in Pseudomonas aeruginosa PA3276 at 0.3 times MIC after 48 hrs; type: functional, organism-based
Pseudomonas aeruginosa [28] = experiment: Upregulation of conserved hypothetical protein in Pseudomonas aeruginosa PA3784 at MIC after 48 hrs; type: functional, organism-based
Pseudomonas aeruginosa [29] = experiment: Upregulation of possible nuclease or phosphatase in Pseudomonas aeruginosa PA3958 at 0.3 times MIC after 48 hrs; type: functional, organism-based
Pseudomonas aeruginosa [30] = experiment: Upregulation of possible nuclease or phosphatase in Pseudomonas aeruginosa PA3958 at MIC after 48 hrs; type: functional, organism-based
Pseudomonas aeruginosa [31] = experiment: Upregulation of hypothetical protein in Pseudomonas aeruginosa PA0338 at MIC; type: functional, organism-based; method in brief: as §1
Pseudomonas aeruginosa [32] = experiment: Upregulation of putative tail length determination protein in Pseudomonas aeruginosa PA0636 at 0.3 times MIC; type: functional, organism-based
Pseudomonas aeruginosa [33] = experiment: Upregulation of putative tail length determination protein in Pseudomonas aeruginosa PA0636 at MIC; type: functional, organism-based
Pseudomonas aeruginosa [34] = experiment: Upregulation of putative minor tail protein L in Pseudomonas aeruginosa PA0638 at MIC; type: functional, organism-based; method in brief: as §1
Pseudomonas aeruginosa [35] = experiment: Upregulation of putative major tail protein V in Pseudomonas aeruginosa PA0633 at 0.3 times MIC; type: functional, organism-based; method in brief: as §1
Pseudomonas aeruginosa [36] = experiment: Upregulation of putative tail formation protein in Pseudomonas aeruginosa PA0626 at MIC; type: functional, organism-based
Pseudomonas aeruginosa [37] = experiment: Upregulation of conserved hypothetical protein in Pseudomonas aeruginosa PA0624 at MIC; type: functional, organism-based; method in brief: as §1
Pseudomonas aeruginosa [38] = experiment: Upregulation of conserved hypothetical protein in Pseudomonas aeruginosa PA0613 at MIC after 48 hrs; type: functional, organism-based
Pseudomonas aeruginosa [39] = experiment: Upregulation of ygdP gene in Pseudomonas aeruginosa PA0336 at 0.3 times MIC relative to untreated control; type: functional, organism-based
Pseudomonas aeruginosa [40] = experiment: Upregulation of ygdP gene in Pseudomonas aeruginosa PA0336 at 1 times MIC relative to untreated control; type: functional, organism-based
Pseudomonas aeruginosa [41] = experiment: Upregulation of mexB gene in Pseudomonas aeruginosa PA0426 at 0.3 times MIC relative to untreated control; type: functional, organism-based; method in brief: as §1
Pseudomonas aeruginosa [42] = experiment: Upregulation of oprM gene in Pseudomonas aeruginosa PA0427 at 1 times MIC relative to untreated control; type: functional, organism-based; method in brief: as §1
Pseudomonas aeruginosa [43] = experiment: Downregulation of oprF gene in Pseudomonas aeruginosa PA1777 at 1 times MIC relative to untreated control; type: functional, organism-based; method in brief: as §1
Pseudomonas aeruginosa [44] = experiment: Downregulation of tig gene in Pseudomonas aeruginosa PA1800 at 1 times MIC relative to untreated control; type: functional, organism-based; method in brief: as §1
Pseudomonas aeruginosa [45] = experiment: Downregulation of betT1 gene in Pseudomonas aeruginosa PA5375 at 0.3 times MIC relative to untreated control; type: functional, organism-based; method in brief: as §1
Pseudomonas aeruginosa [46] = experiment: Upregulation of nuoN gene in Pseudomonas aeruginosa PA2649 at 0.3 times MIC; type: functional, organism-based; method in brief: as §1
Pseudomonas aeruginosa [47] = experiment: Upregulation of hitB gene in Pseudomonas aeruginosa PA4688 at 0.3 times MIC; type: functional, organism-based; method in brief: as §1
Pseudomonas aeruginosa [48] = experiment: Upregulation of hitB gene in Pseudomonas aeruginosa PA4688 at MIC; type: functional, organism-based; method in brief: as §1
Pseudomonas aeruginosa [49] = experiment: Upregulation of mutL gene in Pseudomonas aeruginosa PA4946 at MIC; type: functional, organism-based; method in brief: as §1
Pseudomonas aeruginosa [50] = experiment: Downregulation of nuoG gene in Pseudomonas aeruginosa PA2642 at MIC; type: functional, organism-based; method in brief: as §1
Pseudomonas aeruginosa [51] = experiment: Downregulation of adhA gene in Pseudomonas aeruginosa PA5427 at MIC; type: functional, organism-based; method in brief: as §1
Pseudomonas aeruginosa [52] = experiment: Upregulation of atpB gene in Pseudomonas aeruginosa PA5560 at MIC; type: functional, organism-based; method in brief: as §1
Pseudomonas aeruginosa [53] = experiment: Upregulation of gidA gene in Pseudomonas aeruginosa PA5565 at MIC; type: functional, organism-based; method in brief: as §1
Pseudomonas aeruginosa [54] = experiment: Upregulation of hypothetical protein in Pseudomonas aeruginosa PA0338 at 0.3 times MIC; type: functional, organism-based; method in brief: as §1
Pseudomonas aeruginosa [55] = experiment: Upregulation of putative sensor/response regulator hybrid in Pseudomonas aeruginosa PA1611 at 0.3 times MIC; type: functional, organism-based
Pseudomonas aeruginosa [56] = experiment: Upregulation of hypothetical protein in Pseudomonas aeruginosa PA4459 at MIC; type: functional, organism-based; method in brief: as §1
Pseudomonas aeruginosa [57] = experiment: Upregulation of hypothetical protein in Pseudomonas aeruginosa PA4685 at 0.3 times MIC; type: functional, organism-based; method in brief: as §1
Pseudomonas aeruginosa [58] = experiment: Upregulation of conserved hypothetical protein in Pseudomonas aeruginosa PA0613 at 0.3 times MIC after 48 hrs; type: functional, organism-based
Pseudomonas aeruginosa [59] = experiment: Upregulation of conserved hypothetical protein in Pseudomonas aeruginosa PA0615 at 0.3 times MIC; type: functional, organism-based; method in brief: as §1
Pseudomonas aeruginosa [60] = experiment: Upregulation of hypothetical protein in Pseudomonas aeruginosa PA0616 at 0.3 times MIC; type: functional, organism-based; method in brief: as §1
Pseudomonas aeruginosa [61] = experiment: Upregulation of conserved hypothetical protein in Pseudomonas aeruginosa PA0615 at MIC; type: functional, organism-based; method in brief: as §1
Pseudomonas aeruginosa [62] = experiment: Upregulation of hypothetical protein in Pseudomonas aeruginosa PA0616 at MIC; type: functional, organism-based; method in brief: as §1
Pseudomonas aeruginosa [63] = experiment: Upregulation of putative base plate assembly protein W in Pseudomonas aeruginosa PA0617 at 0.3 times MIC; type: functional, organism-based; method in brief: as §1
Pseudomonas aeruginosa [64] = experiment: Upregulation of putative base plate assembly protein W in Pseudomonas aeruginosa PA0617 at MIC; type: functional, organism-based; method in brief: as §1
Pseudomonas aeruginosa [65] = experiment: Upregulation of putative phage base plate assembly protein in Pseudomonas aeruginosa PA0618 at 0.3 times MIC; type: functional, organism-based; method in brief: as §1
Pseudomonas aeruginosa [66] = experiment: Upregulation of putative phage base plate assembly protein in Pseudomonas aeruginosa PA0618 at MIC; type: functional, organism-based; method in brief: as §1
Pseudomonas aeruginosa [67] = experiment: Upregulation of putative phage tail protein in Pseudomonas aeruginosa PA0619 at 0.3 times MIC; type: functional, organism-based; method in brief: as §1
Pseudomonas aeruginosa [68] = experiment: Downregulation of betT1 gene in Pseudomonas aeruginosa PA5375 at 0.3 times MIC relative to untreated control

Measured: Activity

O=C(O)c1cn(C2CC2)c2cc(N3CCNCC3)c(F)cc2c1=O
active: all assays above
